Calls of active or inactive are those of the source. The rule behind the calls is not given here.

Experiment [1] is described as follows: Antiplatelet activity against New Zealand white rabbit platelets assessed as inhibition of PAF-induced platelet aggregation preincubated for 2 mins before challenge […] by spectrophotometry. It counts as functional, cell-based. As to conditions: Oryctolagus cuniculus. In a few lines:
(§1)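 Washed rabbit platelets: PRP made with 5 mM EDTA (final), then washed in Ca2+-free Tyrode's with 0.35% BSA, heparin and apyrase at 37 °C for 20 min. Resuspended in Tyrode's with 1 mM Ca2+ at 2.5 × 10^8/mL, stirred at 900 rpm. Sample in DMSO (0.5% final) for 2 min at 37 °C, then ADP 20 μM, AA 100 μM or PAF 10 nM. Read-out: maximal turbidimetric light-transmission rise within 4 min. Inhibition is calculated against vehicle.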

Experiment [2] can be described thus: Antiplatelet activity against New Zealand white rabbit platelets assessed as inhibition of PAF-induced platelet aggregation preincubated at 100 uM for 2 mins before challenge […] by spectrophotometry. As to conditions: Oryctolagus cuniculus. It counts as functional. An outline of the steps:
(§2)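 Resuspended in Tyrode's with 1 mM Ca2+ at 2.5 × 10^8/mL, stirred at 900 rpm. Sample in DMSO (0.5% final) for 2 min at 37 °C, then ADP 20 μM, AA 100 μM or PAF 10 nM. Read-out: maximal turbidimetric light-transmission rise within 4 min. Inhibition is calculated against vehicle.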

A short description of experiment [3]: Antiplatelet activity against New Zealand white rabbit platelets assessed as inhibition of arachidonic acid-induced platelet aggregation preincubated for 2 mins before challenge […] by spectrophotometry. It counts as functional, cell-based. As to conditions: Oryctolagus cuniculus. An outline of the steps: as §1
Experiment [4] is described as follows: Antiplatelet activity against New Zealand white rabbit platelets assessed as inhibition of arachidonic acid-induced platelet aggregation preincubated at 100 uM for 2 mins before challenge […] by spectrophotometry. It counts as functional. As to conditions: Oryctolagus cuniculus. In a few lines: as §2
Experiment [5] is described as follows: Antiplatelet activity against New Zealand white rabbit platelets assessed as inhibition of ADP-induced platelet aggregation preincubated for 2 mins before challenge […] by spectrophotometry. It counts as functional, cell-based. As to conditions: Oryctolagus cuniculus. In a few lines:
as §2

Experiment [6] can be described thus: (§3) Antiplatelet activity against New Zealand white rabbit platelets assessed as inhibition of ADP-induced platelet aggregation preincubated at 100 uM for 2 mins before challenge […] by spectrophotometry. Format: functional. As to conditions: Oryctolagus cuniculus. An outline of the steps: as §2
Experiment [7] deals with Platelet. Nature of the experiment: Prothrombotic activity in New Zealand white rabbit platelets assessed as increase in platelet aggregation at 100 uM by spectrophotometry. It counts as functional, Oryctolagus cuniculus. In a few lines: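 Washed rabbit platelets are prepared the same way: 2.5 × 10^8/mL in Tyrode's with 1 mM Ca2+, stirred at 900 rpm at 37 °C, DMSO fixed at 0.5% final. Compound is added alone, with no agonist. Aggregation is read turbidimetrically as light transmission, with suspension set as 0% and buffer as 100%. The result is reported as % increase in aggregation.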

The nature of experiment [8]: Antiplatelet activity against New Zealand white rabbit platelets assessed as inhibition of PAF-induced platelet aggregation preincubated at 10 uM for 2 mins before challenge […] by spectrophotometry. As to conditions: Oryctolagus cuniculus. It counts as functional. In a few lines:
as §1

A short description of the next experiment: cells. As to conditions: Oryctolagus cuniculus, New Zealand white, Platelet, read-out: INH.
For experiment [9], the system named is Platelet. The description is as §3. Format: functional. As to conditions: Oryctolagus cuniculus. In a few lines: as §2

Broadly, the IC50 is the concentration that inhibits the measured activity by half. Regarding `COc1ccc([C@H]2O[C@@H](c3cc(OC)c4c(c3)OCO4)[C@H](C)[C@@H]2C)cc1OC` (relative stereo), the IC50 in experiment [1] was determined as 37.2 µM; in [3], 85 µM; in experiment [5], 56 µM. Further, the inhibition at 100 µM in experiment [2] was determined as 98.9%; in experiment [4], 80.3%; in experiment [6] it was 75.6%.
Consider `C/C=C/c1cc(OC)c2c(c1)[C@H](C)[C@@H](c1ccc3c(c1)OCO3)O2` [(-)-LICARIN B], for which the inhibition at 100 µM worked out at 5.3% in [2], 42.5% in experiment [4] and 86.7% in [6]. Moreover, in experiment [5], the IC50 stood at 50.6 µM.
In the case of `COc1cc(C[C@H](C)[C@H](C)Cc2cc3c(cc2O)OCO3)ccc1O` (relative stereo), the Activity in the experiment on Platelet [7] turned out to be 66.1%.
As for `C[C@H](Cc1cc2c(cc1O)OCO2)[C@@H](C)Cc1cc2c(cc1O)OCO2`, the Activity in the experiment on Platelet [7] was found to be 49.5%.
As for `CCCCCCCCCCCCCCCCCCNC(=O)OCC(COP(=O)([O-])OCC[n+]1ccsc1)OC` (stereo unspecified), the inhibition at 10 µM in [8] stood at 94.8%.
For the compound `COC(=O)[C@H](c1ccccc1Cl)N1CCc2sccc2C1` [CLOPIDOGREL], the inhibition at 30 µM in the experiment “cells” was 80.2%.
As to `COc1cc(O)c(C[C@H](C)[C@H](C)Cc2cc3c(cc2O)OCO3)cc1OC` (relative stereo), the inhibition at 100 µM in experiment [2] was found to be 7%; in experiment [4], 73%; in experiment [6], 71.5%.
As to `COc1cc(C[C@H](C)[C@H](C)Cc2cc3c(cc2O)OCO3)c(O)cc1O` (relative stereo), the inhibition at 100 µM was 11.7% in experiment [2], 90.9% in experiment [4] and 68.2% in [6].
`C[C@@H]1[C@H]2c3cc4c(cc3O[C@@]35OCOC3=CC(=O)[C@H](C[C@H]1C)[C@@H]25)OCO4` [SAUCHINONE]: the inhibition at 100 µM in experiment [2] came out at 11.8%; in experiment [4] it was 10.7%. Also, the inhibition entry in the experiment on Platelet [9] is “inactive”.
With `COc1cc(C[C@@H](C)[C@H](C)Cc2ccc(O)c(OC)c2)ccc1O` [(-)-DIHYDROGUAIARETICACID], the Activity with Platelet [7] was determined as 76.4%.
Turning to `COc1ccc([C@H]2O[C@@H](c3ccc(OC)c(OC)c3)[C@@H](C)[C@H]2C)cc1OC`, in experiment [1], the IC50 was found to be 9.1 µM. For the same compound, the inhibition at 100 µM came to 94.4% in experiment [2], 19.4% in [4] and 51.8% in experiment [6].
Regarding `CC(Cc1cc2c(cc1O)OCO2)C(C)C(=O)c1ccc2c(c1)OCO2` (stereo unspecified) [SAUCERNEOL G], the inhibition at 100 µM was 3.9% in experiment [2], 94.1% in experiment [4] and 90.9% in experiment [6]. Moreover, the results for the IC50 in [3] and in experiment [5] were 25.9 µM and 34.6 µM, respectively.
For the compound `CC(=O)Oc1ccccc1C(=O)O` [ASPIRIN], the inhibition at 100 µM in experiment [4] worked out at 99.7%.
On to `C=CCc1cc(OC)c(O[C@H](C)[C@H](OC(C)=O)c2cc(OC)c(OC)c(OC)c2)c(OC)c1`, for which the IC50 was 79.4 µM in experiment [1], 60.3 µM in [3] and 28.1 µM in [5]. Further, the inhibition at 100 µM in [2] amounted to 68.1%; in experiment [4], 93.5%; in experiment [6], 84.7%.
With `COc1cc(OC)c(C[C@H](C)[C@H](C)Cc2cc3c(cc2O)OCO3)cc1O` (relative stereo), the inhibition at 100 µM in experiment [2] was 26.7%; in experiment [4], 96.8%; in [6], 85.2%. Further, the figures for the 50% inhibitory concentration (IC50) in [3] and in experiment [5] were 29.4 µM and 30 µM, respectively.
With `COC1=CC(=O)C(C[C@H](C)[C@H](C)Cc2cc3c(cc2O)OCO3)=CC1=O` (relative stereo), the IC50 in experiment [1] was determined as 61.7 µM; in [3] it was 14 µM; in experiment [5], 9.8 µM. Further, the inhibition at 100 µM in [2] amounted to 92%; in experiment [4], 98.7%; in experiment [6], 90.4%.
As to `C[C@@H]1[C@H]2c3cc4c(cc3O[C@@]35OCOC3=CC(=O)[C@H](C[C@H]1C)[C@H]25)OCO4` [SAUCHINONE A], the inhibition at 100 µM in experiment [2] amounted to 23.6%; in experiment [4], 28.2%; in experiment [6], 48.2%.
For `C[C@@H]1O[C@@H](Oc2c(-c3ccc(O)c(O)c3)oc3cc(O)cc(O)c3c2=O)[C@H](O)[C@H](O)[C@H]1O` [QUERCITRIN], in that order: 6.8%, 21.8% and 83.1%.
For `COc1ccc([C@@H]2O[C@H](c3cc(OC)c4c(c3)OCO4)[C@@H](C)[C@@H]2C)cc1OC` (relative stereo), in that order: 42%, 54.4% and 19.1%.
With `C[C@@H]1[C@@H](c2ccc3c(c2)OCO3)c2c(c(O)cc3c2OCO3)C[C@H]1C`, the inhibition at 100 µM is 0.6% in [2], 83.7% in experiment [4] and 84% in experiment [6]. For the same compound, the IC50 in experiment [3] was found to be 71.4 µM; in [5], 40.3 µM.
On to `C/C=C/c1cc(OC)c2c(c1)[C@H](C)[C@@H](c1ccc(O)c(OC)c1)O2` [LICARIN A], for which the Activity in the experiment on Platelet [7] came out at 66.8%.

The values above are taken from ChEMBL document CHEMBL3102821, “Lignans from the aerial parts of Saururus chinensis: isolation, structural characterization, and their effects on platelet aggregation” (J Nat Prod, 2014).
